The source of these data is ChEMBL document CHEMBL3351463, “Methyl effect in azumamides provides insight into histone deacetylase inhibition by macrocycles” (J Med Chem, 2014).

Broadly, the Ki is a dissociation constant, usually derived from enzyme kinetics or from competition with a known ligand. By inhibition is commonly meant the relative decrease from the control value, in per cent.

In one assay the target is Histone deacetylase 1 (Homo sapiens, UniProt Q13547). Briefly: Inhibition of human recombinant HDAC1 using [Ac-Leu-Gly-Lys(Ac)-AMC substrate incubated for 15 to 30 mins.
The target in assay [1] is T1, Protein deacetylase HDAC6 (Homo sapiens, UniProt Q9UBN7).
T1 sequence (Q9UBN7 whole entry): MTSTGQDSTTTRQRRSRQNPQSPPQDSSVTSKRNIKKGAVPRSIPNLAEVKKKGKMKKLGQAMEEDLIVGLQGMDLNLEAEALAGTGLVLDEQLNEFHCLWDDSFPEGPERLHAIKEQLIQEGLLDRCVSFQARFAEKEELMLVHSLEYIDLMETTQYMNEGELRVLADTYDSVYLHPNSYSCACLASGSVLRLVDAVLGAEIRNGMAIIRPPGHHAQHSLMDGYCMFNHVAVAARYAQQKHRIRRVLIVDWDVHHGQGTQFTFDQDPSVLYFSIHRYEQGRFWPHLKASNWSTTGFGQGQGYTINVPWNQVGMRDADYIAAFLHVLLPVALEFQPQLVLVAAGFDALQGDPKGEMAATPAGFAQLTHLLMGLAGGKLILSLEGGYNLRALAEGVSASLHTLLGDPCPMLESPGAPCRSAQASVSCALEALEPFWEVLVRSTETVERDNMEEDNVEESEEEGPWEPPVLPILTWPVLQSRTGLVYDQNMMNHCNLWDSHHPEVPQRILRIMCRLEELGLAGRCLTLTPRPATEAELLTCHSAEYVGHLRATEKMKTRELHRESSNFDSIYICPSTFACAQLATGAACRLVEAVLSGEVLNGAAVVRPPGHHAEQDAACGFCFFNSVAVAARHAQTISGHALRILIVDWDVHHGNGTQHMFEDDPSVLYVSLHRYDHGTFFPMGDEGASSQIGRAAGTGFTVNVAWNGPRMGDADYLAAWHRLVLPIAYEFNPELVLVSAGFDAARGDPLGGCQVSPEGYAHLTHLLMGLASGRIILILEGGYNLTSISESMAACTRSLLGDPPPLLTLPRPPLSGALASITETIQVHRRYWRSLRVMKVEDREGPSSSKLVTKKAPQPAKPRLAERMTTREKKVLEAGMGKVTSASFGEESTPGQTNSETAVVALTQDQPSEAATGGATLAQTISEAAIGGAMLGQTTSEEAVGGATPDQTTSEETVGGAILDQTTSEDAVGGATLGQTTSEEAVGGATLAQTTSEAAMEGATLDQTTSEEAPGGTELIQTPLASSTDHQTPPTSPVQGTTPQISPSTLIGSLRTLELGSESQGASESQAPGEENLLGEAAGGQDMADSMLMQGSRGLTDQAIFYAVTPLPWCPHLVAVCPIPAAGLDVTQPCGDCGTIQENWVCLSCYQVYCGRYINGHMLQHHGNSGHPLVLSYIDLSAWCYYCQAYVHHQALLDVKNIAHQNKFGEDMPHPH
Briefly: Inhibition of human recombinant HDAC6 using [Ac-Leu-Gly-Lys(Ac)-AMC substrate incubated for 15 to 30 mins.

Another assay concerns the target Histone deacetylase 3 (Homo sapiens, UniProt O15379). Kind of assay: Inhibition of human recombinant HDAC3 using [Ac-Leu-Gly-Lys(Ac)-AMC substrate incubated for 15 to 30 mins.
The next assay addresses Histone deacetylase 2 (Homo sapiens, UniProt Q92769). Kind of assay: Inhibition of human recombinant HDAC2 using [Ac-Leu-Gly-Lys(Ac)-AMC substrate incubated for 15 to 30 mins.
Assay [2] concerns the target T2, Histone deacetylase 8 (Homo sapiens) (UniProt Q9BY41).
T2 sequence (whole entry): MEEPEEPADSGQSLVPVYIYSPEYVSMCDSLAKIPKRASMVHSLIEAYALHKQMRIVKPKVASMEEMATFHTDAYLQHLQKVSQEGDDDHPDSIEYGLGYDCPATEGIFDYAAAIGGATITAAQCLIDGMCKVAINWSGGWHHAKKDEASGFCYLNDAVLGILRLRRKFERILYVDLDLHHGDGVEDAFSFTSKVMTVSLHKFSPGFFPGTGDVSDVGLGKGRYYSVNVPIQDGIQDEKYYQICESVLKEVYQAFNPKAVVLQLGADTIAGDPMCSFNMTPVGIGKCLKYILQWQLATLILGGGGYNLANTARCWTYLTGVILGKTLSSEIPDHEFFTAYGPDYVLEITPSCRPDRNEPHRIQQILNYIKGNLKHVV
Kind of assay: Inhibition of human recombinant HDAC8 at 20 uM using [Ac-Leu-Gly-Lys(Ac)-AMC substrate incubated for 15 to 30 mins. In outline:
(§1)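 Recombinant human enzyme (HDAC6 2.4 ng/μL; HDAC8 0.2 ng/μL final) in pH 8.0 Tris buffer with BSA. Ac-Leu-Gly-Lys(Ac)-AMC substrate at 20 μM for HDAC6 and 200 μM for HDAC8. Incubated 30 min at 37 °C, then trypsin development 15–30 min at room temperature. Fluorescence read at ex 360/em 460 nm.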

In assay [3] the target is T3, Polyamine deacetylase HDAC10 (Homo sapiens, UniProt Q969S8).
T3 sequence (Q969S8 whole entry): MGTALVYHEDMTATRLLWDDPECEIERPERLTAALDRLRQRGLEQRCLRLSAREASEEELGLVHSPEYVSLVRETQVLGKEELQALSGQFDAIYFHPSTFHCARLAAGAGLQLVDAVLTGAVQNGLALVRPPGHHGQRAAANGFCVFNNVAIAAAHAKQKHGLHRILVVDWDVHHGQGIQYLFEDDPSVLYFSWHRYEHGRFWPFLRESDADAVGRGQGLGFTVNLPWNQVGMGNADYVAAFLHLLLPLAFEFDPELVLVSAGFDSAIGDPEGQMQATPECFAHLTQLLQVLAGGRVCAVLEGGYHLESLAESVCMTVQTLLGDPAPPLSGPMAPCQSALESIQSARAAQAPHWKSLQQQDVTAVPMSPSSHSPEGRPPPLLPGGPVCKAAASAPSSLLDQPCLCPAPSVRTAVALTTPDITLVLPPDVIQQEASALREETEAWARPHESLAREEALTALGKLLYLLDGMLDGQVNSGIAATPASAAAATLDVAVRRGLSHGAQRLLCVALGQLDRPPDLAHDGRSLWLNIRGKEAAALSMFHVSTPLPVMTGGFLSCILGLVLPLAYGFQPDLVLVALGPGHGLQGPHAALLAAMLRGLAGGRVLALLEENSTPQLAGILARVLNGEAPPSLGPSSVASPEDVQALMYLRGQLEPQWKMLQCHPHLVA
Briefly: Inhibition of human recombinant HDAC10 using Ac-Arg-His-Lys(Ac)-Lys(Ac)-AMC substrate incubated for 15 to 30 mins.

Another assay deals with T4, Histone deacetylase 11 (Homo sapiens, UniProt Q96DB2).
T4 sequence (Q96DB2 whole entry): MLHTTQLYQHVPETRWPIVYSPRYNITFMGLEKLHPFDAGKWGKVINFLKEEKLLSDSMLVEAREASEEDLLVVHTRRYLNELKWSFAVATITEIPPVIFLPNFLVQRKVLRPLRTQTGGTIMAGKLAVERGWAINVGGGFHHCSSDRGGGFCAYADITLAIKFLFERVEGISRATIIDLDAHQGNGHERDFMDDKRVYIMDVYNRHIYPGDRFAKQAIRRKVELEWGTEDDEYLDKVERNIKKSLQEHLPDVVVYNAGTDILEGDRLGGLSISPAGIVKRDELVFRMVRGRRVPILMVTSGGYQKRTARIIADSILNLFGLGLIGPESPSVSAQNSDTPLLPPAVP
Briefly: Inhibition of human recombinant HDAC11 using [Ac-Leu-Gly-Lys(Ac)-AMC substrate incubated for 15 to 30 mins.

A further assay concerns EB-3. Kind of assay: Cytotoxic activity against human EB3 cells assessed as growth inhibition up to 25 uM after 3 days by MTT assay. In kind it is functional, cell-based. The method, boiled down:
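EB-3 (EBV-infected human Burkitt's lymphoma) cells seeded at 2 × 10^4 per well in RPMI-1640 with 10% FCS and 1% penicillin/streptomycin, cultured overnight at 37 °C, 5% CO2, then given compound or DMSO vehicle. 2-fold dilution series from DMSO stocks; 3 days exposure. MTT added for 4 h, formazan dissolved in acidic 2-propanol, A570 minus 630 nm. Three experiments in duplicate.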
(Tetrazolium dyes change colour on reduction, which living cells bring about.)

The target of another assay is T5, Histone deacetylase 8 (Homo sapiens, UniProt Q9BY41).
T5 sequence (Q9BY41 whole entry): T2 sequence (whole entry)
Kind of assay: Inhibition of human recombinant HDAC8 using [Ac-Leu-Gly-Lys(Ac)-AMC substrate incubated for 15 to 30 mins.

In assay [4] the target is T6, Protein deacetylase HDAC6 (Homo sapiens) (UniProt Q9UBN7).
T6 sequence (whole entry): T1 sequence (Q9UBN7 whole entry)
Briefly: Inhibition of human recombinant HDAC6 at 20 uM using [Ac-Leu-Gly-Lys(Ac)-AMC substrate incubated for 15 to 30 mins. In outline: as §1

SMILES strings stand for the structures. The source made the active and inactive calls. The calls are words filed in the database; no cut-off is given here.

Sequence of Histone deacetylase 3 (O15379 whole entry): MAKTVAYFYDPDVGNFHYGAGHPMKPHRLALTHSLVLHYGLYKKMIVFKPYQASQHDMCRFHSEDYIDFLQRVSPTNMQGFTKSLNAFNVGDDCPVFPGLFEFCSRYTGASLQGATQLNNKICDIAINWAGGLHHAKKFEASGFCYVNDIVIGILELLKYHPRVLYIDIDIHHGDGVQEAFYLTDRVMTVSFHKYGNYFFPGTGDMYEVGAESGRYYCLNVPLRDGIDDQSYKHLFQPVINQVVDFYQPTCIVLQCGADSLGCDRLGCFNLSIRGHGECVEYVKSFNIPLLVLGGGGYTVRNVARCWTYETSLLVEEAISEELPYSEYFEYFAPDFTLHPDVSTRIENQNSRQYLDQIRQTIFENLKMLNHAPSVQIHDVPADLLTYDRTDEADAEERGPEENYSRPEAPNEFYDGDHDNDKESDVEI
Sequence of Histone deacetylase 2 (Q92769 whole entry): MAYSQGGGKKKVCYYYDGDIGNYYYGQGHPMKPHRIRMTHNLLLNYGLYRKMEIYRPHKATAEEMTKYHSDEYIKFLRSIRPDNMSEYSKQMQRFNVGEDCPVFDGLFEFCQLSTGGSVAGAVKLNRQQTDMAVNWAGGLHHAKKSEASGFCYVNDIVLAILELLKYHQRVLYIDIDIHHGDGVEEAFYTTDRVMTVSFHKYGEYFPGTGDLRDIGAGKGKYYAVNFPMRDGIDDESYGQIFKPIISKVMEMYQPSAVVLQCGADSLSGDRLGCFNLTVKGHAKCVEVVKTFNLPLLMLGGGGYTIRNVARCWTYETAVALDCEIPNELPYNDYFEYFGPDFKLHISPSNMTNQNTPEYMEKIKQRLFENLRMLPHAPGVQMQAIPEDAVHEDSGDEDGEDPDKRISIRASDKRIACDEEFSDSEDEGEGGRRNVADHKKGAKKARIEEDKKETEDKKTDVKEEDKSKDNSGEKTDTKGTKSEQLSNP
Sequence of Histone deacetylase 1 (Q13547 whole entry): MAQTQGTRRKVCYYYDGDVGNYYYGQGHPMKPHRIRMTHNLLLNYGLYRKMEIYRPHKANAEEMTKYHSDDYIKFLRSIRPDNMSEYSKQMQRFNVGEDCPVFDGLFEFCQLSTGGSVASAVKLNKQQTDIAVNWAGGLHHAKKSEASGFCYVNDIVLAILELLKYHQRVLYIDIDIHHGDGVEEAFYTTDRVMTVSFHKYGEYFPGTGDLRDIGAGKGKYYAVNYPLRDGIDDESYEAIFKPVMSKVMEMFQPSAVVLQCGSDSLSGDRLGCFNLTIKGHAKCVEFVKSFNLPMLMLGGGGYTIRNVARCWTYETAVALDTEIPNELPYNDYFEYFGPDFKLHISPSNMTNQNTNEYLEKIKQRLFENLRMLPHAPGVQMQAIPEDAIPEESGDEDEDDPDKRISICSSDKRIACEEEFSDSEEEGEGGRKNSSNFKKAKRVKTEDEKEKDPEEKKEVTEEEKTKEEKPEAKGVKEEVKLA

As to `CC(C)[C@H]1NC(=O)C[C@@H](/C=C/CCCC(=O)O)NC(=O)[C@@H](Cc2ccc(O)cc2)NC(=O)[C@@H](C)NC1=O`, the Ki on Histone deacetylase 1 stood at 700 nM; in assay [1] (read-out: Ki) it was 2200 nM; at Histone deacetylase 3, 500 nM; on Histone deacetylase 2 it was 600 nM; in [3], 700 nM; at Histone deacetylase 11, 1300 nM. Further, the Ki result on Histone deacetylase 8 is on record as “Not Active”. Also, the inhibition in assay [2] was less than 50%. Moreover, the “growth inhibition (GI)” value in the assay with EB-3 is “inactive”.
As to `CC(C)[C@H]1NC(=O)C[C@@H](CCCCCC(=O)O)NC(=O)[C@@H](Cc2ccccc2)NC(=O)[C@@H](C)NC1=O`, the Ki on Histone deacetylase 1 was 900 nM; in [1], “Not Active”; at Histone deacetylase 3, 700 nM; at Histone deacetylase 2, 800 nM; in assay [3] it was 1000 nM; on Histone deacetylase 11, 2000 nM. Moreover, the Ki entry at Histone deacetylase 8 is on record as “Not Active”. For the same molecule, the inhibition in [2] and in assay [4] was less than 50% throughout.
In the case of `CC(C)[C@H]1NC(=O)C[C@@H](C/C=C\CCC(=O)O)NC(=O)[C@@H](Cc2c[nH]c3ccccc23)NC(=O)[C@@H](C)NC1=O`, the inhibitory constant (Ki) at Histone deacetylase 1 is 200 nM; in assay [1] it was “Not Active”; on Histone deacetylase 3, 500 nM; at Histone deacetylase 2, 300 nM; in [3] it was 230 nM; on Histone deacetylase 11, 900 nM. Moreover, at Histone deacetylase 8 (read-out: Ki), the Ki worked out at 4500 nM. In the assay with EB-3, the “growth inhibition (GI)” value was “inactive”.
On to `CC(C)[C@H]1NC(=O)C[C@@H](/C=C/CCCC(=O)O)NC(=O)[C@@H](Cc2ccccc2)NC(=O)[C@@H](C)NC1=O`, for which the Ki is 1200 nM at Histone deacetylase 1; “Not Active” in assay [1]; 1400 nM at Histone deacetylase 3; 1700 nM at Histone deacetylase 2; 1600 nM in [3]; 3200 nM at Histone deacetylase 11. In addition, at Histone deacetylase 8 (read-out: Ki), the Ki was 6000 nM. In [4], the inhibition was less than 50%.
With `CC(C)[C@H]1NC(=O)[C@@H](C)[C@@H](C/C=C\CCC(N)=O)NC(=O)[C@@H](Cc2ccc(O)cc2)NC(=O)[C@@H](C)NC1=O`, the “growth inhibition (GI)” value with EB-3 is “inactive”.
Take `CC(C)[C@H]1NC(=O)C[C@@H](CCCCCC(=O)O)NC(=O)[C@@H](Cc2ccc(O)cc2)NC(=O)[C@@H](C)NC1=O`: the inhibitory constant (Ki) on Histone deacetylase 1 amounted to 1000 nM; in [1] (read-out: Ki), 3000 nM; on Histone deacetylase 3 it was 200 nM; on Histone deacetylase 2 it was 300 nM; in [3] it was 300 nM; on Histone deacetylase 11, 1000 nM. Moreover, on Histone deacetylase 8, the Ki result is recorded as “Not Active”. Moreover, the inhibition in assay [2] was less than 50%. Besides, the “growth inhibition (GI)” value with EB-3 is “inactive”.
For the molecule `CC(C)[C@H]1NC(=O)C[C@@H](C/C=C\CCC(=O)O)NC(=O)[C@@H](Cc2ccc(O)cc2)NC(=O)[C@@H](C)NC1=O`, the Ki amounted to 300 nM on Histone deacetylase 1; 6000 nM in [1] (read-out: Ki); 300 nM at Histone deacetylase 3; 300 nM on Histone deacetylase 2; 300 nM in [3]; 800 nM on Histone deacetylase 11. Also, the Ki entry on Histone deacetylase 8 is listed as “Not Active”. In addition, in the assay with EB-3, the “growth inhibition (GI)” value is “inactive”.
As to `CC(C)[C@H]1NC(=O)[C@@H](C)[C@@H](C/C=C\CCC(=O)O)NC(=O)[C@@H](Cc2ccccc2)NC(=O)[C@@H](C)NC1=O`, the “growth inhibition (GI)” value in the assay with EB-3 was “inactive”.
Turning to `CC(C)[C@H]1NC(=O)[C@@H](C)[C@@H](C/C=C\CCC(=O)O)NC(=O)[C@@H](Cc2ccc(O)cc2)NC(=O)[C@@H](C)NC1=O`, the “growth inhibition (GI)” value in the assay with EB-3 is “inactive”.
Take `CC(C)[C@H]1NC(=O)C[C@@H](/C=C/CCCC(=O)O)NC(=O)[C@@H](Cc2c[nH]c3ccccc23)NC(=O)[C@@H](C)NC1=O`: the Ki on Histone deacetylase 1 was 500 nM; in assay [1] (read-out: Ki), 3700 nM; at Histone deacetylase 3 it was 600 nM; on Histone deacetylase 2 it was 400 nM; in [3], 600 nM; at Histone deacetylase 11, 1100 nM. At Histone deacetylase 8 (read-out: Ki), the Ki is 3000 nM.
`CC(C)[C@H]1NC(=O)C[C@@H](CCCCCC(=O)O)NC(=O)[C@@H](Cc2c[nH]c3ccccc23)NC(=O)[C@@H](C)NC1=O`: the Ki is 900 nM at Histone deacetylase 1; 1900 nM in assay [1] (read-out: Ki); 500 nM at Histone deacetylase 3; 300 nM on Histone deacetylase 2; 170 nM in assay [3]; 300 nM at Histone deacetylase 11. For the same molecule, the Ki on Histone deacetylase 8 (read-out: Ki) is 4300 nM.
